A short description of assay [1]: inhibitors of TNFa-induced NFkB p65 translocation, primary screen, imaging, HUVEC, MLSMR starter and 10KST1 sets (AID 438;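 active = inhibition above 20% together with a positive visual image hit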;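 note: compound added about 3h40 before a 20 min TNFalpha stimulation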;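 for inhibition: signal is the nuclear over cytoplasmic p65 intensity ratio per well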). The following applies: HUVEC TNFa-induced p65 nuclear translocation; cell count: measured here: nuclei count (cytotoxicity indicator), at 2.08 µM; inhibition: at 2 µM, stronger effect = higher value, 0% TNFa-plus-vehicle, 100% no-TNFa wells.
Assay [2] is described as follows: reduction of polyQ htt aggregates in cells – imaging, exon1htt(103Q)mCFP cells, high-content imaging, primary screen (AID 483;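 active = visual image review flags a hit and inhibition of aggregation exceeds 20%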;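 note: compound exposure lasted 3 days before fixation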;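 for nuclei count: percent of the per-plate median nuclei count of sample wells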). The following applies: exon1htt(103Q)mCFP cell line, aggregate imaging, at 2 µM; inhibition of aggregation: stronger effect = higher value; nuclei count: measured here: cell count, toxicity.
The nature of assay [3]: endothelial E-selectin expression blockers – imaging, HUVEC, immunofluorescence, MLSMR starter and 10KST1 sets, primary screen (AID 487;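 active = visually confirmed hit in the image check and inhibition above 20%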;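 for inhibition: signal is fraction of cell area covered by stained E-selectin grains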;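 for nuclei count: 100% = median nuclei count of all wells on the same plate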). Conditions: HUVEC TNFalpha-induced E-selectin immunofluorescence imaging, at 2 µM; inhibition: stronger effect = higher value; nuclei count: measured here: cell number, toxicity.
Assay [4] deals with Voltage-gated potassium channel subunit beta-2 (Rattus norvegicus) (UniProt P62483). Briefly: inhibitors of rat Kvbeta2 reductase activity – biochemical, NADPH fluorescence, primary screen (AID 622;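 active = fluorescence slope higher than the sample average by over 3 SD, cut at about -0.22 in these data, passing the limit was not always enough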;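 note: slope of raw intensity against log time taken from 70 to 1610 s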). Conditions: recombinant KvBeta, 4-cyanobenzaldehyde reduction, at 10 µM, stronger effect = higher value.
Assay [5] has the same target. The assay can be described thus: enhancers of rat Kvbeta2 NADPH turnover – biochemical, NADPH fluorescence, primary screen (AID 623;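 active = NADPH fluorescence slope more negative than the mean of all samples by about 3 SD, 99.7% confidence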;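 note: fluorescence intensity change per second fitted from 20 to 320 s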). The following applies: Recombinant KvBeta, NADPH fluorescence decrease slope, 10 min; at 10 µM; stronger effect = lower value.
The target of assay [6] is Alpha-2C adrenergic receptor (Homo sapiens) (UniProt P18825). Briefly: compounds altering alpha2C-coupled GIRK flux – cell-based, HEK293 alpha2C/GIRK1/2, thallium flux, primary screen (AID 624;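 active = fluorescence slope after compound addition differing from the mean of all screened samples at 99.7% confidence, in either direction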;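 note: slope of fluorescence ratio to pre-addition baseline per second over 15 to 24 s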). Conditions: thallium flux BTC fluorescence, at 10 µM, actives lie on both sides.
Assay [7] in a line: inhibitors of larval lipid processing in zebrafish, primary screen, whole organism, PED6 fluorescence, gall bladder and intestine (AID 686;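 active = a full or partial loss of lipid-probe fluorescence in the fish gall bladder, intestine or both, judged by eye; inactive = no fluorescence loss, or compound toxic to the fish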;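 note: larvae 5 to 7 days old with five fish per well; signal comes from phospholipase A2 cleavage of quenched PED6 carried via bile; overnight exposure to compound and PED6 before scoring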). The following applies: Zebrafish larvae PED6 lipid processing, fluorescence scoring; screened at 20 µM (by protocol). The essentials: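 Test system – live zebrafish larvae aged 5-7 days, whole organism · Buffer or medium – E3 fish medium · Reagent – quenched phospholipase substrate PED6, 100 nM final, ingested by larvae · Doses – 20 µM single dose · Incubation – overnight compound and PED6 incubation · Technique – visual fluorescence microscopy scoring of gall bladder, gut · Read-out basis – visual per-well fluorescence inhibition score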

Assay [8] in a line: blockers of RIG-like receptor reporter activation – cell-based, Sendai virus stimulus, luciferase, 10K MLSCN set, TLR/RLR signaling modifier project, primary screen (AID 602276;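 active = inhibition at or above 50% at 10 µM; inactive = inhibition below 50%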;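 note: firefly luciferase from ISG56 promoter only with Renilla not read in this screen; 0% = Sendai virus plus DMSO and 100% = medium plus DMSO without virus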). Conditions: HEK293 RL24 IRF3 luciferase reporter, at 10 µM, stronger effect = higher value.
Assay [9] is described as follows: TLR3 IRF3 reporter activation blockers – cell-based, poly I:C stimulus, luciferase, 10K MLSCN set, primary screen (AID 602277). The following applies: HEK293-TLR3 RL24 IRF3 luciferase reporter, at 10 µM, stronger effect = higher value. In general terms: A reporter such as luciferase makes a cellular process visible.
Assay [10] addresses Muscarinic acetylcholine receptor M4 (Homo sapiens) (UniProt P08173). The assay can be described thus: M4-linked GIRK flux change, two-sided – cell-based, HEK293 M4/GIRK, thallium flux, BTC-AM, M4 allosteric agonist project, primary screen (AID 625;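 active = fluorescence slope after compound addition differing from the mean of all tested samples at 99.7% confidence, mostly higher but some lower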;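 note: thallium influx through GIRK channels coupled to M4 in HEK293 cells with BTC-AM dye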). Conditions: at 10 µM, actives lie on both sides. The procedure, abridged: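 System: HEK293 cells with M4 receptor and GIRK channels | Incubation: Cells overnight at 37 °C, BTC-AM loading 1 h, reads 2 min total | Technique: Kinetic BTC-AM fluorescence sampled at 1 Hz, 10 s pre-addition baseline | Measure: Post-addition slope, 15–24 s, of baseline-normalized fluorescence | Control set: Carbachol positive, DMSO negative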

In general, inhibition refers to the relative decrease from the control value, in per cent.

Structures are written as SMILES. The source made the active and inactive calls.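 Rule for the calls, unless noted: active = inhibition of the reporter signal at or above 50%; inactive = inhibition below 50%.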

Alpha-2C adrenergic receptor (Homo sapiens), sequence (P18825 whole entry, looked up): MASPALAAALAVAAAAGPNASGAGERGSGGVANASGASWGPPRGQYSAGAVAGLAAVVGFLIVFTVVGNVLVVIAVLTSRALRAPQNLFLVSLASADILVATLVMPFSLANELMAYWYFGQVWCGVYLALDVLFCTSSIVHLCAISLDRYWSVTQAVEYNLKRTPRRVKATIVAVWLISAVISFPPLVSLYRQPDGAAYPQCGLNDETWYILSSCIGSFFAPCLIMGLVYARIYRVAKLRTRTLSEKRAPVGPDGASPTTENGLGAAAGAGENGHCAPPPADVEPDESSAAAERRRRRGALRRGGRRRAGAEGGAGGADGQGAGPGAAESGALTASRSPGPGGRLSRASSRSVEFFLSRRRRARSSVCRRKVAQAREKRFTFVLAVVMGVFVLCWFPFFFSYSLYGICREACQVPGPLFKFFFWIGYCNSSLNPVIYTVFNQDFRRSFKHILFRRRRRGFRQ
Voltage-gated potassium channel subunit beta-2 (Rattus norvegicus), sequence (P62483 whole entry, looked up): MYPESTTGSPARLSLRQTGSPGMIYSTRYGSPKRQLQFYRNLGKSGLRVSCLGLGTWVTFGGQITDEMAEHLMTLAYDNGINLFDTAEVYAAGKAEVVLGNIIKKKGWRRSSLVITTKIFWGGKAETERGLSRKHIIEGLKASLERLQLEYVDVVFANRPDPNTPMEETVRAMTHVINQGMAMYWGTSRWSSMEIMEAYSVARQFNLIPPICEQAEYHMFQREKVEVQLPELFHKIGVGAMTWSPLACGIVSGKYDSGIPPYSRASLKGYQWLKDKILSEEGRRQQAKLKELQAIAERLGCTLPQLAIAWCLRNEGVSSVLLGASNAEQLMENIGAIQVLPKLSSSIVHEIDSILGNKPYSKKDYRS
Muscarinic acetylcholine receptor M4 (Homo sapiens), sequence (P08173 whole entry, looked up): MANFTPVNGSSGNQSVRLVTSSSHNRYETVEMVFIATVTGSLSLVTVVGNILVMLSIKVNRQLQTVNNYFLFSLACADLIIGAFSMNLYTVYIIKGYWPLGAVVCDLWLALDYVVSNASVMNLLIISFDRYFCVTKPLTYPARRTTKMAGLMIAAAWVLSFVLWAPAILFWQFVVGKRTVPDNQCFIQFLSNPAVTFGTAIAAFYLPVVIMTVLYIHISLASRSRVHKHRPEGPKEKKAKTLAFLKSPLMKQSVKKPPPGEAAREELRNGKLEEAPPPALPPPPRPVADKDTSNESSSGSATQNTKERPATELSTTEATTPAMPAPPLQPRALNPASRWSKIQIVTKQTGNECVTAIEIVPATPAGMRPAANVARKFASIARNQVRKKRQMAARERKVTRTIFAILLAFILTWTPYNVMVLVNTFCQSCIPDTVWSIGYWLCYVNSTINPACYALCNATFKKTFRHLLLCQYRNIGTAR

Take `CCOC(=O)c1c2n(c3ccc(O)cc13)CCCCC2`: the cell count in assay [1] was determined as 571. In addition, the inhibition in assay [1] was 7.1% (inactive); in [3], -113% (inactive); in [8] it was -6.81% (inactive); in assay [9], 1.43% (inactive). The inhibition of aggregation in assay [2] is -7.5% (inactive). The nuclei count was 107% in assay [2] and 110% in assay [3]. Moreover, the fluorescence slope in assay [4] was -0.413 (inactive). Also, in assay [5], the NADPH fluorescence slope is -3.4e-05 (inactive). Besides, the slope in assay [6] was 0.00489 (inactive). In addition, the result in [7] was inactive.
In the case of `CCC(=O)Nc1cc(Cl)ccc1N1CCN(C(=O)CC)CC1`, the cell count in assay [1] worked out at 376. Moreover, the inhibition in assay [1] was 2.1% (inactive); in assay [3] it was -17.9% (inactive); in assay [8], 18.6% (inactive); in assay [9], 16.6% (inactive). For the same compound, in assay [2], the inhibition of aggregation is 16.1% (inactive). Also, the nuclei count was 102% in assay [2] and 90.8% in [3]. In addition, the fluorescence slope in assay [4] is -0.465 (inactive). In addition, in [5], the NADPH fluorescence slope was -1.2e-05 (inactive). For the same compound, in assay [6], the slope is 0.00532 (inactive). The outcome in assay [7] was inactive.
As for `Clc1ccc(OCc2nnc(SCCN3CCCCC3)n2Cc2ccco2)cc1`, in [1], the cell count stood at 587. For the same compound, the inhibition in assay [1] was -2.7% (inactive); in assay [3] it was 45.2% (inactive); in [8], 8.16% (inactive); in [9] it was 13.8% (inactive). In addition, the inhibition of aggregation in assay [2] is 6% (inactive). Moreover, the nuclei count in assay [2] stood at 98.8%; in [3], 88.3%. In addition, the fluorescence slope in assay [4] was -0.28 (inactive). Besides, the NADPH fluorescence slope in [5] is -1.2e-05 (inactive). Also, the slope in [6] is 0.00483 (inactive). Besides, the outcome in assay [7] was “active; no signal in gallbladder and intestine”.
With `CCOC(=O)c1cc(CC)sc1NC(=O)COC`, in assay [1], the cell count was 324. Further, the inhibition in assay [1] is -6% (inactive); in assay [3] it was 34% (inactive); in assay [8], 2.16% (inactive); in [9], 4.15% (inactive). The inhibition of aggregation in [2] is -9.4% (inactive). The values for the nuclei count in assay [2] and in assay [3] were 86.3% and 80%, respectively. The fluorescence slope in assay [4] is -0.321 (inactive). For the same compound, in assay [5], the NADPH fluorescence slope was -7.5e-06 (inactive). Also, in [6], the slope is 0.00509 (inactive). In assay [7], the result was inactive.
Regarding `O=C(Cn1[nH]c(=O)c2ccccc2c1=O)OCC(=O)N1CCCc2ccccc21`, the cell count in assay [1] came out at 335. The inhibition in assay [1] is 4.2% (inactive); in assay [3], -37% (inactive); in assay [8] it was 8.5% (inactive); in assay [9] it was 10.3% (inactive). For the same compound, in assay [2], the inhibition of aggregation was -9% (inactive). Moreover, the values for the nuclei count in assay [2] and in assay [3] were 98.2% and 117%, respectively. Further, the fluorescence slope in assay [4] was -0.389 (inactive). In addition, in assay [5], the NADPH fluorescence slope was -6e-05 (inactive). Also, in [6], the slope was 0.00579 (inactive). The compound was called inactive in assay [7].
`O=C(O)c1ccc(C2SCC(=O)N2Cc2ccccc2)cc1` (stereo not given): the cell count in assay [1] amounted to 323. Further, the inhibition in assay [1] was -0.4% (inactive); in assay [3], 7.3% (inactive); in [8], -6.17% (inactive); in assay [9], 0.315% (inactive). Also, the inhibition of aggregation in [2] was 15.9% (inactive). In addition, the nuclei count stood at 57.9% in assay [2] and 101% in assay [3]. Also, the fluorescence slope in [4] was -0.382 (inactive). Further, in assay [5], the NADPH fluorescence slope was 1.2e-05 (inactive). Moreover, the slope in [6] was 0.00611 (inactive). The call in assay [7] was inactive.
Regarding `Cc1ccc2[nH]c3c(c2c1)CN(C(=O)CN1CCN(c2cccc(C)c2C)CC1)CC3`, in assay [1], the cell count was 392. The inhibition in assay [1] is 6.2% (inactive); in [3] it was -86.9% (inactive); in assay [8] it was 22.6% (inactive); in assay [9], 24.6% (inactive). The inhibition of aggregation in assay [2] was 22.7% (inactive). Further, the nuclei count in assay [2] was found to be 75.3%; in assay [3], 111%. In addition, in [4], the fluorescence slope is -0.306 (inactive). The NADPH fluorescence slope in [5] is -2.6e-05 (inactive). Besides, the slope in assay [6] is 0.00467 (inactive). Besides, in [7], the compound was classed as inactive.
In the case of `COc1ccccc1NC(=O)N(Cc1ccco1)Cc1cc2c(C)ccc(C)c2[nH]c1=O`, the cell count in assay [1] came to 722. Further, the inhibition in assay [1] was -11.9% (inactive); in assay [3], -13.2% (inactive); in [8], 12.5% (inactive); in assay [9] it was 5.06% (inactive). For the same compound, the inhibition of aggregation in [2] was 2.5% (inactive). The results for the nuclei count in assay [2] and in [3] were 98.7% and 100%, respectively. Besides, the fluorescence slope in assay [4] was -0.463 (inactive). Besides, in assay [5], the NADPH fluorescence slope was -4.7e-05 (inactive). Moreover, in assay [6], the slope is 0.00639 (inactive). Moreover, the compound was classed as inactive in [7].
As for `COc1cc2c(cc1OC)CN(Cc1nc3ccsc3c(=O)[nH]1)CC2`, the cell count in [1] turned out to be 335. The inhibition in assay [1] is -6.2% (inactive); in [3] it was -5.2% (inactive); in assay [8] it was 24.1% (inactive); in assay [9], 41.1% (inactive). Moreover, the inhibition of aggregation in [2] is 26.3% (inactive). Moreover, the results for the nuclei count in assay [2] and in [3] were 93% and 110%, respectively. The fluorescence slope is -0.579 (inactive) in assay [4] and 0.0061 (inactive) in assay [10]. Further, the NADPH fluorescence slope in assay [5] is -3.9e-05 (inactive).
Turning to `Clc1ccc(Cl)c(-c2nn3c(COc4ccccc4)nnc3s2)c1`, the cell count in [1] came to 678. In addition, the inhibition was -5% (inactive) in assay [1], -81.1% (inactive) in assay [3], 23.3% (inactive) in assay [8] and 23.2% (inactive) in assay [9]. The inhibition of aggregation in assay [2] is -9.4% (inactive). For the same compound, the figures for the nuclei count in assay [2] and in assay [3] were 104% and 139%, respectively. Further, the fluorescence slope in [4] is -0.546 (inactive); in assay [10], 0.00451 (inactive). The NADPH fluorescence slope in [5] was -2.8e-05 (inactive).
As to `CC1(C)NC(=O)N(CNc2cc(Cl)ccc2Cl)C1=O`, in assay [1], the cell count was determined as 649. Moreover, the inhibition is -17.4% (inactive) in assay [1], 0.8% (inactive) in assay [3], 10.6% (inactive) in assay [8] and 21.9% (inactive) in [9]. For the same compound, in [2], the inhibition of aggregation was -1.9% (inactive). The values for the nuclei count in [2] and in assay [3] were 105% and 96.7%, respectively. Moreover, the fluorescence slope in [4] was -0.435 (inactive); in assay [10] it was 0.00524 (inactive). Besides, the NADPH fluorescence slope in [5] is -0.000384 (inactive).
In the case of `COC(=O)c1c(N)n(-c2cc(OC)cc(OC)c2)c2nc3ccccc3nc12`, the cell count in assay [1] is 700. In addition, the inhibition is 9.4% (inactive) in [1], 28.6% (inactive) in assay [3], 2.96% (inactive) in [8] and -6.82% (inactive) in assay [9]. Moreover, the inhibition of aggregation in [2] was 2.3% (inactive). Besides, the nuclei count was 84.9% in assay [2] and 80% in assay [3]. The fluorescence slope is -0.0659 (inactive) in [4] and 0.00491 (inactive) in assay [10]. In addition, in assay [5], the NADPH fluorescence slope was -2.3e-05 (inactive).

Source of the values: PubChem BioAssay.
